Structures are written as SMILES. Read-outs that look alike come from different tables or passages of the source.

This is an account of results in article PMC2175342 (Nucleic Acids Research, 2007).

Test [1] concerns the target T1, HeLa cell telomerase (Homo sapiens, UniProt O14746). The experiment in a line: Semi-quantitative telomerase assay based on the 'stretch PCR' method. Conditions: for Km: natural dNTP substrate, Lineweaver–Burk plot analyses. The format is biochemical.
Test [2] addresses T1, HeLa cell telomerase. Conditions: cited from earlier work.
Test [3] concerns telomerase from human leukemia cells and HeLa cells. Conditions: cited from earlier work.
The subject of test [4] is immortalized human B- and T-cell lines. To be noted: cited from earlier work.
Test [5] has as its system cherry salmon telomerase. The experiment in a line: Primer extension assay. It counts as biochemical. Conditions: 18-mer (TTAGGG)3 primer, 5 or 20 µM analog. In outline:
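Telomerase was partially purified from immature cherry salmon testis (DEAE-cellulose, 70% ammonium sulfate, dialysis). It extended 2 µM (TTAGGG)3 in Tris–HOAc pH 8.5, KOAc, 1 mM MgCl2, 1 mM DTT and 5 µM [α-32P]dTTP. Either 200 µM dATP with 0/5 µM dGTP plus 0/5/20 µM dGTP-analog, or 200 µM dGTP with 0/5 µM dATP plus 0/5/20 µM dATP-analog. Run 1 h at 25°C, then RNase A/proteinase K, 20% PAGE–7 M urea, phosphorimaging.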

T1 sequence (O14746 whole entry): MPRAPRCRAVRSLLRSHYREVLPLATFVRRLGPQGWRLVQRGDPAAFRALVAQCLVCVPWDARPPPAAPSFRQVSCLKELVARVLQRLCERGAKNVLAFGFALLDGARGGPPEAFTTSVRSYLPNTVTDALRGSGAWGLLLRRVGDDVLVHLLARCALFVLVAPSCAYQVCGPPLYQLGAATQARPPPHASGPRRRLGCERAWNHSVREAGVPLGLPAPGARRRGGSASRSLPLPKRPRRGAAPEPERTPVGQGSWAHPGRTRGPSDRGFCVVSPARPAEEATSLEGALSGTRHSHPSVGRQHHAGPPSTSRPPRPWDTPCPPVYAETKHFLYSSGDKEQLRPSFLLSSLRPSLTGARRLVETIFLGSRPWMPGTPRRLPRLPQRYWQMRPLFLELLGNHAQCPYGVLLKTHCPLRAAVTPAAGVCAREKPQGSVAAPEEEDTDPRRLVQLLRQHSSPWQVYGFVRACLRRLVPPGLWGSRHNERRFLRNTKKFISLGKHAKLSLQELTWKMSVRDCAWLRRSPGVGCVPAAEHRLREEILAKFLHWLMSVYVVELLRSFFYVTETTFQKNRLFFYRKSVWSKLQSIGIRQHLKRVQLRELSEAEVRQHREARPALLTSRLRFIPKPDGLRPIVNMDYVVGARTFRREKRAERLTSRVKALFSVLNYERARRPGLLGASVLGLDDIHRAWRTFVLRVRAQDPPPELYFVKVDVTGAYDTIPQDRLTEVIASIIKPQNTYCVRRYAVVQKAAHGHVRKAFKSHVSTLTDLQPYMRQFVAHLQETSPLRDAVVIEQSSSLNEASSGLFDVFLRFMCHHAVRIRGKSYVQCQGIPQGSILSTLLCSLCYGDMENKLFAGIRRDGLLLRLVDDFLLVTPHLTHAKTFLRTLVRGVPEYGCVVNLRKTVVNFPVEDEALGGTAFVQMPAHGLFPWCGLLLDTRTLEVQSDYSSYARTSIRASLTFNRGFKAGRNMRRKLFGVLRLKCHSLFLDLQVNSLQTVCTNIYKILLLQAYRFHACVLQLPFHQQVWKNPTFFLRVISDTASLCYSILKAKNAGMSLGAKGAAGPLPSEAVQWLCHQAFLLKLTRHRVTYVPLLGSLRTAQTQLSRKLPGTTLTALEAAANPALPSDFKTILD
T1 sequence (O60832 whole entry partner): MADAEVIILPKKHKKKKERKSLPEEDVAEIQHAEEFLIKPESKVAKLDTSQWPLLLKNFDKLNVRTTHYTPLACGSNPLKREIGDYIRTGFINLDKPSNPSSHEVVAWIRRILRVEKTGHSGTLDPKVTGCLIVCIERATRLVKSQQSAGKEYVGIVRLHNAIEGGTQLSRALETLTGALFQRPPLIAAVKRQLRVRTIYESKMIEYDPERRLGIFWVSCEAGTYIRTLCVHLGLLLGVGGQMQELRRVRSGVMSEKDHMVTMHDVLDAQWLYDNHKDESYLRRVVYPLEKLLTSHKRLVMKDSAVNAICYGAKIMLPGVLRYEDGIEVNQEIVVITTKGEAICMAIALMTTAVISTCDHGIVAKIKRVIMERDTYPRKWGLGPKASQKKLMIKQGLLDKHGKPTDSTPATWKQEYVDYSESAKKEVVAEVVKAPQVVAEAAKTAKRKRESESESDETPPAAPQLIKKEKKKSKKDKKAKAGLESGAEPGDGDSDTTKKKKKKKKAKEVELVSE
T1 sequence (Q9NX24 whole entry partner): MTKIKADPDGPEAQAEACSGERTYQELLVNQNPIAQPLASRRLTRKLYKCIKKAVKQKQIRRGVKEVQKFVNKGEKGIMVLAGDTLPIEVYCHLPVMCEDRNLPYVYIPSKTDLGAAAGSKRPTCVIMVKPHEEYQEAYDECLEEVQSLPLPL
T1 sequence (Q9NPE3 whole entry partner): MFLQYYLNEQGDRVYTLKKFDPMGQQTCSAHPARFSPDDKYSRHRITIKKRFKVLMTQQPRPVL
T1 sequence (Q9NY12 whole entry partner): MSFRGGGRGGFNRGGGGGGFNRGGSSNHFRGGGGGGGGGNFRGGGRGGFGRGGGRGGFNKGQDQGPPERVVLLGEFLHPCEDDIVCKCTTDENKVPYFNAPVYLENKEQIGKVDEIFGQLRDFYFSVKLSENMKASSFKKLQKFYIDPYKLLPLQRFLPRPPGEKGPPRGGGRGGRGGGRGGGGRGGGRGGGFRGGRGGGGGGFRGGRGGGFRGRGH
T1 sequence (Q9BUR4 whole entry partner): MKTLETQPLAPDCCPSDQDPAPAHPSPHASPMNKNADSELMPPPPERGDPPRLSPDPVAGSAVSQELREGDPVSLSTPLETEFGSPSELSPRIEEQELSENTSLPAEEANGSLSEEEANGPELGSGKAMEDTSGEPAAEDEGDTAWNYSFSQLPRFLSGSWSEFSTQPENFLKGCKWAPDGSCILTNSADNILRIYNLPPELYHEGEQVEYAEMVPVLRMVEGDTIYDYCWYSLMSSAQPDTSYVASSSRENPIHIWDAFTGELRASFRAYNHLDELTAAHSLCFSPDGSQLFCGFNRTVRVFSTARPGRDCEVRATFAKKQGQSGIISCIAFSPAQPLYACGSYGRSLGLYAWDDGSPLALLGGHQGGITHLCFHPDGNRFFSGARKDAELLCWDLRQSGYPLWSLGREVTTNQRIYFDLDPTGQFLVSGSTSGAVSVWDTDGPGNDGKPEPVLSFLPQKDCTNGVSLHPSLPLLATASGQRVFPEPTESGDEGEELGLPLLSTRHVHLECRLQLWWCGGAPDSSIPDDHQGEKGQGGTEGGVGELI

`Cc1cn([C@H]2C[C@H](N=[N+]=[N-])[C@@H](COP(=O)(O)OP(=O)(O)OP(=O)(O)O)O2)c(=O)[nH]c1=O` [AZTTP, 3′-Azido-3′-deoxythymidine 5′-triphosphate] showed a Ki in test [1] of 15 µM. Besides, the “inhibitory effects on human telomerase” value in test [1] (Figure 2B) is listed as “weak”. The inhibition mode result in test [1] (Lineweaver–Burk plots, versus the corresponding dNTP) is reported as “nearly competitive”.

For the molecule `Nc1nc2c(ncn2[C@@H]2O[C@H](COP(=O)(O)OP(=O)(O)OP(=O)(O)O)[C@@H](O)[C@@H]2O)c(=O)[nH]1` [araGTP, 9-β-D-Arabinofuranosylguanine 5′-triphosphate], the Ki in test [2] was 1.2 µM.

For `Nc1ncnc2c1ncn2[C@H]1C[C@H](O)[C@@H](COP(=O)(O)OP(=O)(O)OP(=O)(O)O)O1` [dATP], the Km in test [1] was 0.97 ± 0.31 µM.

For `Nc1nc2c(ncn2[C@H]2C[C@H](O)[C@@H](COP(=O)(O)OP(=O)(O)OP(=O)(O)O)O2)c(=O)[nH]1` [dGTP], the figures for the Km in test [1] and in test [3] were 8.2 ± 2.1 µM and 8 to 12 µM, respectively.

`Cc1cn([C@H]2C[C@H](O)[C@@H](COP(=O)(O)OP(=O)(O)OP(=O)(O)O)O2)c(=O)[nH]c1=O` [dTTP]: the Michaelis constant (Km) is 7.9 ± 1.8 µM in test [1] and 8 to 12 µM in test [3].

As to `Nc1nc2c(ncn2[C@H]2CC[C@@H](CO)O2)c(=O)[nH]1` [ddG, 2′,3′-dideoxyguanosine], the “telomere DNA shortening” value in test [4] (10 µM, long-term treatment) was “reproducible progressive telomere DNA shortening”. The “effects on cell population doubling rates or morphology” value in test [4] is recorded as “did not have observable effects”.

As for `Nc1nc2c(ncn2[C@H]2CC[C@@H](COP(=O)(O)OP(=O)(O)OP(=O)(O)O)O2)c(=O)[nH]1` [ddGTP], the “primer extension product with analog instead of dGTP or dATP” value in test [5] is “distinct 22-mer product”. In test [2], the Ki is 0.65 µM.
